Measurements as given in ChEMBL document CHEMBL1156239, “Synthesis, anticonvulsant and antimicrobial activities of some new 2-acetylnaphthalene derivatives” (Bioorg Med Chem, 2010).
≈ marks a conversion by molar mass, not a printed value. Calls of active or inactive are those of the source. No cut-off for these calls is given here.

Columns and labels:
Escherichia coli = experiment: Antibacterial activity against Escherichia coli ATCC 25922 after 24 hrs by broth microdilution method; format: functional; settings: ATCC 25922, 24 h
How it was run: (§1)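 Broth microdilution in Mueller Hinton broth; compound stocks in DMSO, diluted into test medium. Plates incubated at 35 °C and read visually after 24 h. MIC taken as lowest concentration preventing visible growth. Ampicillin reference.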

Mus musculus [1] = experiment: Neurotoxicity in CF1 mouse assessed as time to peak effect at 150 mg/kg, ip after 1 to 2 hrs by rotarod test; format: toxicity, organism-based; design: dose 150 mg/kg, route intraperitoneal; settings: in vivo
Mus musculus [2] = experiment: Neurotoxicity in CF1 mouse at 100 mg/kg, ip after 4 hrs by rotarod test; format: toxicity, organism-based; design: dose 100 mg/kg, route intraperitoneal; settings: in vivo
How it was run: (§2)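 Male albino CF#1 mice (18–25.5 g) dosed ip with compound suspended in 0.5% methylcellulose, 0.5 h or 4 h before testing; neurotoxicity assessed by rotarod, scored as number toxic/number tested.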

Staphylococcus aureus = experiment: Antibacterial activity against Staphylococcus aureus ATCC 25923 after 24 hrs by broth microdilution method; format: functional; settings: ATCC 25923, 24 h; how it was run: as §1
Mus musculus [3] = experiment: Anticonvulsant activity in CF1 mouse assessed as inhibition of maximal electroshock-induced seizures at 30 mg/kg, ip after 0.5 hrs; format: functional, organism-based; design: dose 30 mg/kg
How it was run: (§3)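 Male albino CF#1 mice (18–25.5 g), compound suspended in 0.5% methylcellulose, given ip 0.5 h or 4 h before test. Eyes treated with 0.5% tetracaine HCl in saline; corneal-type MES at 60 Hz, 50 mA for 0.2 s; protection scored as animals protected/tested.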

Rattus norvegicus [4] = experiment: Neurotoxicity in Sprague-Dawley rat at 30 mg/kg, ip after 4 hrs by rotarod test; format: toxicity, organism-based; design: dose 30 mg/kg, route intraperitoneal; settings: in vivo
Mus musculus [5] = experiment: Neurotoxicity in CF1 mouse assessed as time to peak effect for ability to grasp rotarod at 150 mg/kg, ip by rotarod test; format: toxicity, organism-based; design: dose 150 mg/kg, route intraperitoneal; settings: in vivo
Mus musculus [6] = experiment: Anticonvulsant activity in CF1 mouse assessed as inhibition of maximal electroshock-induced seizures at 300 mg/kg, ip after 4 hrs; format: functional, organism-based; design: dose 300 mg/kg; how it was run: as §3
Rattus norvegicus [7] = experiment: Neurotoxicity in Sprague-Dawley rat assessed as time to peak effect at 50 mg/kg, ip after 2 to 6 hrs by rotarod test; format: toxicity, organism-based; design: dose 50 mg/kg, route intraperitoneal; settings: in vivo
Mus musculus [8] = experiment: Neurotoxicity in CF1 mouse assessed as time to peak effect muscle spasms at 150 mg/kg, ip by rotarod test; format: toxicity, organism-based, Muscle tissue; design: dose 150 mg/kg, route intraperitoneal; settings: in vivo
Mus musculus [9] = experiment: Neurotoxicity in CF1 mouse assessed as ability to grasp rotarod at 300 mg/kg, ip after 0.5 hrs by rotarod test; format: toxicity, organism-based; design: dose 300 mg/kg, route intraperitoneal; settings: in vivo; how it was run: as §2
Rattus norvegicus [10] = experiment: Neurotoxicity in Sprague-Dawley rat at 30 mg/kg, ip after 0.5 hrs by rotarod test; format: toxicity, organism-based; design: dose 30 mg/kg, route intraperitoneal; settings: in vivo
Mus musculus [11] = experiment: Anticonvulsant activity in ip dosed CF1 mouse assessed as inhibition of maximal electroshock-induced seizures after 0.5 hrs; format: functional
Mus musculus [12] = experiment: Anticonvulsant activity in CF1 mouse assessed as time to peak effect for inhibition of maximal electroshock-induced seizures at 35 mg/kg, ip after 2 hrs; format: functional, organism-based; design: dose 35 mg/kg
Mus musculus [13] = experiment: Neurotoxicity in CF1 mouse assessed as mortality at 300 mg/kg, ip after 4 hrs by rotarod test; format: toxicity, organism-based; design: dose 300 mg/kg, route intraperitoneal; settings: in vivo
How it was run: (§4)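 Male albino CF#1 mice (18–25.5 g), free access to food and water except during testing, under NINDS Anticonvulsant Screening Program procedures. Compounds were suspended in 0.5% methylcellulose and given ip. Neurotoxicity was scored by rotarod 0.5 h and 4 h after dosing, at screening doses of 30, 100 or 300 mg/kg. Results are reported as affected/tested animals.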

Pseudomonas aeruginosa = experiment: Antibacterial activity against Pseudomonas aeruginosa ATCC 27853 after 24 hrs by broth microdilution method; format: functional; settings: ATCC 27853, 24 h; how it was run: as §1
Rattus norvegicus [14] = experiment: Neurotoxicity in Sprague-Dawley rat at 30 mg/kg, po after 2 hrs by rotarod test; format: toxicity, organism-based; design: dose 30 mg/kg, route oral; settings: in vivo
Mus musculus [15] = experiment: Anticonvulsant activity in CF1 mouse assessed as time to peak effect for inhibition of maximal electroshock-induced seizures at 70 mg/kg, ip; format: functional; settings: route intraperitoneal
Rattus norvegicus [16] = experiment: Anticonvulsant activity in rat assessed as inhibition of hippocampal kindle-stimulated seizures at 300 mg/kg, ip; format: functional, organism-based; design: dose 300 mg/kg; settings: Hippocampus
How it was run: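 Hippocampal kindled rat model; single animal given 300 mg/kg ip.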

[17] = Therapeutic index, ratio of TD50 for CF1 mouse to ED50 for CF1 mouse
How it was run: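 Ratio of TD50 to ED50, both from ip dosing at the time of peak effect, with groups of at least 8 per dose and Finney probit analysis. […] Toxicity was read by rotarod in mice and by positional sense, gait and stance in rats.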

Rattus norvegicus [18] = experiment: Anticonvulsant activity in Sprague-Dawley rat assessed as inhibition of maximal electroshock-induced seizures at 30 mg/kg, po after 1 hr; format: functional, organism-based; design: dose 30 mg/kg
How it was run: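 Male albino Sprague-Dawley rats (105–130 g) given a single oral 30 mg/kg dose suspended in 0.5% methylcellulose; MES (60 Hz, 150 mA, 0.2 s, tetracaine-anesthetized eyes) at 0.25, 0.5, 1, 2 and 4 h; 4 rats per time point; scored protected/tested.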

Rattus norvegicus [19] = experiment: Anticonvulsant activity in Sprague-Dawley rat assessed as time to peak effect for inhibition of maximal electroshock-induced seizures at 30 mg/kg, ip; format: functional; settings: route intraperitoneal
Rattus norvegicus [20] = experiment: Neurotoxicity in Sprague-Dawley rat assessed as time to peak effect at 10 to 30 mg/kg, ip after 0.25 to 4 hrs by rotarod test; format: toxicity, organism-based; design: route intraperitoneal; settings: in vivo
Candida parapsilosis = experiment: Antifungal activity against Candida parapsilosis ATCC 22019 after 48 hrs by broth microdilution method; format: functional; settings: Lodderomyces parapsilosis, ATCC 22019, 48 h
Rattus norvegicus [21] = experiment: Neurotoxicity in Sprague-Dawley rat assessed as time to peak effect at 75 mg/kg, ip by rotarod test; format: toxicity, organism-based; design: dose 75 mg/kg, route intraperitoneal; settings: in vivo
Rattus norvegicus [22] = experiment: Anticonvulsant activity in Sprague-Dawley rat assessed as inhibition of maximal electroshock-induced seizures at 30 mg/kg, ip; format: functional, organism-based; design: dose 30 mg/kg
Rattus norvegicus [23] = experiment: Neurotoxicity in Sprague-Dawley rat at 30 mg/kg, po after 0.5 hrs by rotarod test; format: toxicity, organism-based; design: dose 30 mg/kg, route oral; settings: in vivo
Rattus norvegicus [24] = experiment: Neurotoxicity in Sprague-Dawley rat at 30 mg/kg, ip after 2 hrs by rotarod test; format: toxicity, organism-based; design: dose 30 mg/kg, route intraperitoneal; settings: in vivo
Mus musculus [25] = experiment: Neurotoxicity in CF1 mouse at 30 mg/kg, ip after 4 hrs by rotarod test; format: toxicity, organism-based; design: dose 30 mg/kg, route intraperitoneal; settings: in vivo; how it was run: as §2
Rattus norvegicus [26] = experiment: Neurotoxicity in Sprague-Dawley rat at 30 mg/kg, po after 4 hrs by rotarod test; format: toxicity, organism-based; design: dose 30 mg/kg, route oral; settings: in vivo
Pichia kudriavzevii = experiment: Antifungal activity against Candida krusei ATCC 6258 after 48 hrs by broth microdilution method; format: functional; settings: ATCC 6258, 48 h
Mus musculus [27] = experiment: Neurotoxicity in CF1 mouse assessed as ability to grasp rotarod at 300 mg/kg, ip after 4 hrs by rotarod test; format: toxicity, organism-based; design: dose 300 mg/kg, route intraperitoneal; settings: in vivo; how it was run: as §4
Rattus norvegicus [28] = experiment: Anticonvulsant activity in ip dosed Sprague-Dawley rat assessed as inhibition of maximal electroshock-induced seizures after 0.5 hrs; format: functional
Mus musculus [29] = experiment: Anticonvulsant activity in CF1 mouse assessed as time to peak effect for inhibition of maximal electroshock-induced seizures at 70 mg/kg, ip after 4 hrs; format: functional, organism-based; design: dose 70 mg/kg
Mus musculus [30] = experiment: Anticonvulsant activity in CF1 mouse assessed as inhibition of maximal electroshock-induced seizures at 100 mg/kg, ip after 0.5 hrs; format: functional, organism-based; design: dose 100 mg/kg; how it was run: as §3
Enterococcus faecalis = experiment: Antibacterial activity against Enterococcus faecalis ATCC 29212 after 24 hrs by broth microdilution method; format: functional; settings: ATCC 29212, 24 h; how it was run: as §1

SMILES: CC(C)CC(=O)OC(Cn1ccnc1)c1ccc2ccccc2c1 (stereo unspecified)
- MIC (Escherichia coli): > 1020 µg/mL
- Activity (Mus musculus [1]): Not Active
- Activity (Mus musculus [2]): Non-toxic
- MIC (Staphylococcus aureus): 8 µg/mL (≈ 24.8 µM)
- inhibition (Mus musculus [3]): inactive
- Activity (Rattus norvegicus [4]): Non-toxic
- Time (Mus musculus [5]): 0.25 h
- inhibition (Mus musculus [6]): Active
- Activity (Rattus norvegicus [7]): Non-toxic
- Time (Mus musculus [8]): 0.25 h
- Activity (Mus musculus [9]): Toxic
- Activity (Rattus norvegicus [10]): Non-toxic
- ED50 (Mus musculus [11]): 38.5 mg/kg
- Activity (Mus musculus [12]): inactive
- Activity (Mus musculus [13]): Toxic
- MIC (Pseudomonas aeruginosa): > 1020 µg/mL
- Activity (Rattus norvegicus [14]): Non-toxic
- Time (Mus musculus [15]): 0.5 h
- inhibition (Rattus norvegicus [16]): inactive
- selectivity ratio [17]: 3.22
- inhibition (Rattus norvegicus [18]): inactive
- Time (Rattus norvegicus [19]): 0.5 h
- Activity (Rattus norvegicus [20]): Non-toxic
- MIC (Candida parapsilosis): 64 µg/mL (≈ 199 µM)
- Time (Rattus norvegicus [21]): 0.5 h
- inhibition (Rattus norvegicus [22]): Active
- Activity (Rattus norvegicus [23]): Non-toxic
- Activity (Rattus norvegicus [24]): Non-toxic
- Activity (Mus musculus [25]): Non-toxic
- Activity (Rattus norvegicus [26]): Non-toxic
- MIC (Pichia kudriavzevii): 128 µg/mL (≈ 397 µM)
- Activity (Mus musculus [27]): Toxic
- ED50 (Rattus norvegicus [28]): 20.4 mg/kg
- Activity (Mus musculus [29]): inactive
- inhibition (Mus musculus [30]): Active
- MIC (Enterococcus faecalis): 64 µg/mL (≈ 199 µM)
